Results reported in PMC11559620 (Science Advances, 2024).
“Also recorded” adds a separate entry of the source. Like-named read-outs stand apart in the source and are kept apart here.

What was measured:
NHX1 = experiment: Yeast two-hybrid assay, CMD1 with NHX1; type: cell-based, Arabidopsis; settings: fig. S1A
NHX1 to NHX4 = experiment: Yeast two-hybrid assay, CML17 with vacuolar NHX1 to NHX4; type: cell-based, Arabidopsis; settings: fig. S1B
How it was run: (§1)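 Strain AH109 was cotransformed with NHX C-terminal fragments in pGBKT7 (GAL4 BD) and CML17 or CML18 in pGADT7 (GAL4 AD), selected on YNB-Trp-Leu. Cultures were grown at 28°C to saturation (OD600 ~2), then 5-μl drops of 10-fold dilutions were spotted on YNB-Trp-Leu, -His-Trp-Leu and -Ade-Trp-Leu. Plates were incubated at 28°C for 3–4 days. p53/pSV40 served as positive control, empty vectors as negative.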

[1] = biological target: CML-BD peptide, synthetic peptide of the CML18-binding motif of NHX1 (residues D485 to R518) (Arabidopsis thaliana); experiment: ITC
[2] = biological target: CML-BD peptide, synthetic peptide of the CML18-binding motif of NHX1 (residues D485 to R518) (Arabidopsis thaliana); experiment: ITC; remark: listed apart in the source
CBD = experiment: Split-ubiquitin assay, interaction of pore domain with CBD; type: cell-based, Arabidopsis; settings: yeast; YNB without adenine and histidine, 3 days at 28°C
How it was run: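 Split-ubiquitin assay in yeast: NHX1 pore domain (residues M1–T292) was fused to Cub-PLV (pMetYCgate). The CBD (S486–G516) or the intervening loop (L453–N480) was fused to NubG (pNXgate32). KAT1 served as dimerisation positive control and CBD negative control. Double transformants were spotted on YNB with and without adenine and histidine. Expression was checked by HA/c-Myc immunoblot.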

AXT3K strain [3] = experiment: Complementation assay, hygromycin B resistance of yeast AXT3K; type: cell-based, Saccharomyces cerevisiae
CML18 [4] = experiment: Bimolecular fluorescence complementation, interaction with CML18; type: cell-based, Arabidopsis; settings: leaves of N. benthamiana
How it was run: (§2)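 Agrobacterium GV3101 carrying BiFC constructs was co-infiltrated with a p19-transformed strain into 5- to 6-week-old N. benthamiana leaves. Full-length NHX1 or NHX2 and CML18 were each fused to complementary halves of eYFP. Empty pSPYCE(M) served as negative control. The lower epidermis was imaged by confocal microscopy (515-nm laser, 60× objective) under constant imaging settings, using a YFP filter.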

NHX2 = experiment: Bimolecular fluorescence complementation, interaction with NHX2; type: cell-based, Arabidopsis; settings: leaves of N. benthamiana
How it was run: as §2

C terminus of NHX1 = experiment: Yeast two-hybrid assay, dimerization with C terminus of NHX1; type: cell-based, Arabidopsis; settings: fig. S2; cytosolic C-terminal domains
CML18 [5] = experiment: Yeast two-hybrid assay, interaction with CML18; type: cell-based, Arabidopsis; settings: C-terminal cytosolic fragments; selective YNB media
How it was run: as §1

yeast vacuoles = experiment: Vacuolar pH of yeast by BCECF-AM; type: cell-based, Saccharomyces cerevisiae; settings: n = 8
AXT3K strain [6] = experiment: Growth of AXT3K in pH-buffered liquid media with hygromycin B; type: cell-based, Saccharomyces cerevisiae; settings: buffered at acidic or neutral pH; OD600 after 24h
How it was run: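 Strain AXT3K (ena1-4, nha1 and nhx1 deletions; HygB-sensitive) carried NHX1 alleles in pDR195, selected on YNB lacking His and Ura. Cultures were grown overnight at 30°C and adjusted to OD600 0.5. Then 20 μl was inoculated into 200 μl liquid medium per well and serially diluted 10-fold. Incubation was at 30°C, with OD600 read at 24 and 48 h. Three independent transformants were tested per construct.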

Molecule: CMD1: the only calmodulin protein produced in S. cerevisiae
- interaction with NHX1 (Y2H) (NHX1): negative results

B1: CML17: calmodulin-like protein of Arabidopsis, At1g32250 (protein)
chain: MSHKVSKKLDEEQINELREIFRSFDRNKDGSLTQLELGSLLRALGVKPSPDQFETLIDKADTKSNGLVEFPEFVALVSPELLSPAKRTTPYTEEQLLRLFRIFDTDGNGFITAAELAHSMAKLGHALTVAELTGMIKEADSDGDGRINFQEFAKAINSAAFDDIWG
modifications: left off: Gal4 activation domain (vector pGADT7), end not stated, kept
- interaction with vacuolar NHX1 to NHX4 (Y2H) (NHX1 to NHX4): failed to demonstrate interaction

B2: CML18, recombinant, purified (natural protein)
chain: MSCDGGKPAPAKLGDEQLAELREIFRSFDQNKDGSLTELELGSLLRSLGLKPSQDQLDTLIQKADRNNNGLVEFSEFVALVEPDLVKCPYTDDQLKAIFRMFDRDGNGYITAAELAHSMAKLGHALTAEELTGMIKEADRDGDGCIDFQEFVQAITSAAFDNAWG
- Kd [1]: 3020 nM
- stoichiometry N (CML-BD binding sites per CML18 monomer) [1]: 2
- Kd [2]: 2210 nM

B3: pore domain (TM1 to TM9): pore domain of NHX1 (residues M1 to T292) fused to Cub-PLV (protein)
chain: MLDSLVSKLPSLSTSDHASVVALNLFVALLCACIVLGHLLEENRWMNESITALLIGLGTGVTILLISKGKSSHLLVFSEDLFFIYLLPPIIFNAGFQVKKKQFFRNFVTIMLFGAVGTIISCTIISLGVTQFFKKLDIGTFDLGDYLAIGAIFAATDSVCTLQVLNQDETPLLYSLVFGEGVVNDATSVVVFNAIQSFDLTHLNHEAAFHLLGNFLYLFLLSTLLGAATGLISAYVIKKLYFGRHSTDREVALMMLMAYLSYMLAELFDLSGILTVFFCGIVMSHYTWHNVT
modifications: left off: Cub-PLV, end not stated, kept
- interaction with CBD (split-ubiquitin) (CBD): confirmed

B4: NHX1: vacuolar K+/H+ exchanger of Arabidopsis; C-terminal T435 to A538 in Y2H (protein, UniProt Q68KI4 435-538, looked up, fragment)
chain: TKPLISYLLPHQNATTSMLSDDNTPKSIHIPLLDQDSFIEPSGNHNVPRPDSIRGFLTRPTRTVHYYWRQFDDSFMRPVFGGRGFVPFVPGSPTERNPPDLSKA
- HygB resistance / protein activity in AXT3K (AXT3K strain [3]; YPD + HygB (50 μg/ml), 30°C): suppressed the HygB sensitivity
- interaction with CML18 (BiFC) (CML18 [4]): interacted with CML18
- interaction with NHX2 (BiFC) (NHX2): interacted with NHX2-cYFP
- homodimerization / heterodimerization (Y2H) (C terminus of NHX1): positive results
- interaction with CML18 (Y2H) (CML18 [5]): strongly; also recorded: CML18 binding was confirmed

B5: D506N (protein, UniProt Q68KI4 1-538, looked up, variant D506N)
Sodium/hydrogen exchanger 1: MLDSLVSKLPSLSTSDHASVVALNLFVALLCACIVLGHLLEENRWMNESITALLIGLGTGVTILLISKGKSSHLLVFSEDLFFIYLLPPIIFNAGFQVKKKQFFRNFVTIMLFGAVGTIISCTIISLGVTQFFKKLDIGTFDLGDYLAIGAIFAATDSVCTLQVLNQDETPLLYSLVFGEGVVNDATSVVVFNAIQSFDLTHLNHEAAFHLLGNFLYLFLLSTLLGAATGLISAYVIKKLYFGRHSTDREVALMMLMAYLSYMLAELFDLSGILTVFFCGIVMSHYTWHNVTESSRITTKHTFATLSFLAETFIFLYVGMDALDIDKWRSVSDTPGTSIAVSSILMGLVMVGRAAFVFPLSFLSNLAKKNQSEKINFNMQVVIWWSGLMRGAVSMALAYNKFTRAGHTDVRGNAIMITSTITVCLFSTVVFGMLTKPLISYLLPHQNATTSMLSDDNTPKSIHIPLLDQDSFIEPSGNHNVPRPDSIRGFLTRPTRTVHYYWRQFNDSFMRPVFGGRGFVPFVPGSPTERNPPDLSKA
- HygB resistance / protein activity in AXT3K (AXT3K strain [3]; YPD + HygB (50 μg/ml), 30°C): inactive; also recorded: unable to suppress the sensitivity of the nhx1 mutant to HygB
- HygB resistance / protein activity in AXT3K (AXT3K strain [3]; in combination with H499L): inactive
- vacuolar pH (pHvac) (yeast vacuoles): overly acidic
- interaction with CML18 (Y2H) (CML18 [5]): lost the ability to bind CML18
- activity irrespective of pH of growth media (AXT3K strain [6]): inactive
